Measured values reported in paper PMC3119342 (Chemistry & biology, 2011).
Entries after “also recorded” stand apart in the source; their conditions may differ.

Legend:
[1] = tested on: MAGE lipids; test: Lipid measurements; format: cell-based, human; details: for MAGE lipids: prostate cancer cells (Figure S4); for MAGE lipid levels: 1 μM, 48 hr
[2] = tested on: PC3 cells; test: Invasion assay; format: cell-based, human; details: prostate cancer (PC3) cells; JW480 1 μM, 48 h in situ
[3] = tested on: PC3 cells; test: Serum-free cell survival assay; format: cell-based, human; details: prostate cancer (PC3) cells; JW480 1 μM, 48 h in situ
[4] = target: T1, HSL (Mus musculus, UniProt P54310); test: Competitive ABPP in rosiglitazone-differentiated 3T3-10T1/2 adipocyte proteome; format: biochemical
T1 sequence (P54310 1-759): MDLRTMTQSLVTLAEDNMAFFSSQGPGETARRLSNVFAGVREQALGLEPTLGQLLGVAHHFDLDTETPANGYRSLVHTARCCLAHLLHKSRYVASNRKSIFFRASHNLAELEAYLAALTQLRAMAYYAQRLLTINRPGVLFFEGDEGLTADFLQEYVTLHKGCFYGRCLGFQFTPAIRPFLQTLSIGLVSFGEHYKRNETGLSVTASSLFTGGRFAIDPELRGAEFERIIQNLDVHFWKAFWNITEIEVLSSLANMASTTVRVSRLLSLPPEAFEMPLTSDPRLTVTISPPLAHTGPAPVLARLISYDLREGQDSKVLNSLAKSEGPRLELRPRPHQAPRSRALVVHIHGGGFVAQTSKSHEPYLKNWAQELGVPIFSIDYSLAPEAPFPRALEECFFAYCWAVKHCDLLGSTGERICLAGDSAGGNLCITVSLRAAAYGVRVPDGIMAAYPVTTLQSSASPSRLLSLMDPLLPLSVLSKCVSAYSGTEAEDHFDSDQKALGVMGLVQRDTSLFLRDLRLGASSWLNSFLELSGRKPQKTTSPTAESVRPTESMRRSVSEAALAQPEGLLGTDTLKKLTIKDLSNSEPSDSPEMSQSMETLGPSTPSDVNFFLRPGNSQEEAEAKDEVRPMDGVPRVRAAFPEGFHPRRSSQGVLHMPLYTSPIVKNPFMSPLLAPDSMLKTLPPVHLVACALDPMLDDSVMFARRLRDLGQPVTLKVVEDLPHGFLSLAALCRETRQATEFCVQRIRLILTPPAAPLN

[5] = tested on: PC3 cells; test: Cell migration assay; format: cell-based, human; details: prostate cancer (PC3) cells; JW480 1 μM, 48 h in situ
[6] = target: AChE (Mus musculus, UniProt P21836); details: mouse brain proteome; for IC50: read-out: IC50 for AChE, substrate acetylthiocholine
[7] = target: T2, FAAH (Mus musculus, UniProt O08914); test: Competitive ABPP of FAAH in mouse brain proteome; format: biochemical; details: gel-based competitive ABPP of a mouse brain proteome
T2 sequence (O08914 1-579): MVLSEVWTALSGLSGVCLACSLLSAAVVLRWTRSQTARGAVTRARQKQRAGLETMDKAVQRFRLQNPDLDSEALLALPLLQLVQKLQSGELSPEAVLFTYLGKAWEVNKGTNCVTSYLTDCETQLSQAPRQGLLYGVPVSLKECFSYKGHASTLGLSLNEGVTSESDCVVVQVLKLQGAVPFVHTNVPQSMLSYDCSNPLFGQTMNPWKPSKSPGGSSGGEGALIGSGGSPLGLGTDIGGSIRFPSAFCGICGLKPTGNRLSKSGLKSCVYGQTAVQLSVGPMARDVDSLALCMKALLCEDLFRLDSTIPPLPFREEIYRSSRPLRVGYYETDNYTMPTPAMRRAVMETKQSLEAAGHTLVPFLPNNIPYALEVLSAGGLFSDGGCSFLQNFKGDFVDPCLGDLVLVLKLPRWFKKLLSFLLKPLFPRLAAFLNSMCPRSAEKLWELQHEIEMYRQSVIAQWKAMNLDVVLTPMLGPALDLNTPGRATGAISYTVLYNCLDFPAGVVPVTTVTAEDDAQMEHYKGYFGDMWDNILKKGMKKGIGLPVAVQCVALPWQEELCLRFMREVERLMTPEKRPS

[8] = target: T3, mouse brain KIAA1363 (Mus musculus, UniProt Q8BLF1); test: Gel-based competitive ABPP; format: biochemical; details: read-out: IC50 for KIAA1363, mouse brain proteome
T3 sequence (Q8BLF1 1-408): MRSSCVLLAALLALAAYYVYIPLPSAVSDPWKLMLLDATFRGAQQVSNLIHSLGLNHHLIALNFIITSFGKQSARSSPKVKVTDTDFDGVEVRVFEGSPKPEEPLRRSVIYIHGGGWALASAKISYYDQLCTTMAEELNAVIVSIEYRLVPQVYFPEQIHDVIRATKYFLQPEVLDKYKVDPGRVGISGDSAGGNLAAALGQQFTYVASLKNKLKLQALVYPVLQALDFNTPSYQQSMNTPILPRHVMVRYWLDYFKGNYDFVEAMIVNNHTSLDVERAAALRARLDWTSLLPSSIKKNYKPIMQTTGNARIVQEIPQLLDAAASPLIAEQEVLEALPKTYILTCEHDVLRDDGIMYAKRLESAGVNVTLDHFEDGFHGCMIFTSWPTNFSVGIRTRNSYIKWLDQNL

[9] = tested on: PC3 tumor xenograft; test: PC3 tumor xenograft growth in SCID mice; format: in vivo, mouse; details: 80 mg/kg, oral gavage, one dose per day, versus vehicle
Outline: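 PC3 cells were washed, trypsinised, resuspended serum-free at 2.0 × 10^4 cells/μL, and 100 μL was injected into the flank of C.B17 SCID mice. Dosing was once daily by oral gavage in PEG300 (4 μL/g) or vehicle, starting immediately after injection. Tumours were measured with calipers every 3 days and excised 4 hr after the final dose on day 33 for ABPP.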

[10] = tested on: LNCaP cells; test: Cell survival assay in LNCaP cells; format: cell-based, human; details: which express low levels of KIAA1363
[11] = target: T4, brain KIAA1363 (Mus musculus, UniProt Q8BLF1); test: Competitive ABPP of brain proteomes from inhibitor-treated mice; format: in vivo; details: for inhibition of brain KIAA1363: 4 hr
T4 sequence (Q8BLF1 1-408): T3 sequence (Q8BLF1 1-408)

[12] = tested on: serine hydrolase activities detected in PC3 cells; test: Competitive ABPP-MudPIT of PC3 cells treated in situ; format: cell-based, human; details: 1 μM in situ, ~30 serine hydrolase activities
[13] = tested on: other mouse brain serine hydrolases; test: Gel-based competitive ABPP, other serine hydrolases of mouse brain proteome; format: biochemical
[14] = target: T5, KIAA1363 (Homo sapiens, UniProt Q6PIU2); test: Gel-based competitive ABPP in living PC3 cells; format: cell-based; details: for IC50: read-out: IC50 for KIAA1363
T5 sequence (Q6PIU2 1-408): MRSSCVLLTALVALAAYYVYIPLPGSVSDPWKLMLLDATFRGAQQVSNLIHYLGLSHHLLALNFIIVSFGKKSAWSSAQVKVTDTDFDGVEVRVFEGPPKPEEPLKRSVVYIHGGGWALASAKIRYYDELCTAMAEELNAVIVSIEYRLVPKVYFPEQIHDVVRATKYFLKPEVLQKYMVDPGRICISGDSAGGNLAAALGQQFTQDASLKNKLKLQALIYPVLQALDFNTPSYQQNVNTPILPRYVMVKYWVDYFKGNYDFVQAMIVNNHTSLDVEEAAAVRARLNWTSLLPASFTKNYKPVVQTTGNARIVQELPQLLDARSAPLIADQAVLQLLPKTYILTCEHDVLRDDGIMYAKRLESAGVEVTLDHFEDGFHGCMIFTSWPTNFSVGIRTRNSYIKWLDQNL

[15] = target: serine hydrolase activities detected in the brain proteome (Mus musculus, UniProt P21836); details: brain proteome of treated mice (Figure 4C)
[16] = target: T5, KIAA1363; test: Gel-based competitive ABPP in PC3 cell proteomes; format: biochemical; details: read-out: IC50 for human KIAA1363, in vitro treatment
[17] = target: T6, KIAA1363 (2-acetyl MAGE hydrolase activity) (Homo sapiens, UniProt Q6PIU2); test: 2-Acetyl MAGE hydrolytic activity assay in prostate cancer cells; format: cell-based; details: 1 μM, 48 h
T6 sequence (Q6PIU2 1-408): T5 sequence (Q6PIU2 1-408)

AChE, sequence (P21836 32-614): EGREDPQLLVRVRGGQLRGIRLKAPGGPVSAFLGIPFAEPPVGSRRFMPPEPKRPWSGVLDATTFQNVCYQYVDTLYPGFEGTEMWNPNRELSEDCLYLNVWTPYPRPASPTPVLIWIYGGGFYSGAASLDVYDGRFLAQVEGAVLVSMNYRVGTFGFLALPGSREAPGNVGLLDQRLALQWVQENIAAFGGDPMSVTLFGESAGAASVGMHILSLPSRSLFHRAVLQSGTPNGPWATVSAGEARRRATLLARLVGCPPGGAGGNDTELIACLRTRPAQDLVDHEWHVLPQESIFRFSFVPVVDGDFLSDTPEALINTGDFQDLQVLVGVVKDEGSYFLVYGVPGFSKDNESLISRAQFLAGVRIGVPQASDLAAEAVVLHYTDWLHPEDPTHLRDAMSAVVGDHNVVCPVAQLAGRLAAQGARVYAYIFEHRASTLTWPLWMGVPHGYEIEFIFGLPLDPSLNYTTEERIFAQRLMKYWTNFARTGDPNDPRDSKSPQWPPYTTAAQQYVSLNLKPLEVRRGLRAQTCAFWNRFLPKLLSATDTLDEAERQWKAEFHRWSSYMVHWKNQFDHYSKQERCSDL
serine hydrolase activities detected in the brain proteome, sequence (P21836 32-614): as above

SMILES	MAGE lipids [1]	invasion [2]	survival in serum-free media [3]	cross-reactivity with HSL [4]	migration [5]	cross-reactivity with AChE [6]	IC50 [6]	selectivity for KIAA1363 compared to FAAH [7]	IC50 [8]	further results
CCCCOC[C@H]1CCCC[C@H]1COCCNC(=O)Oc1ccccc1F [AS115, reference compound]	reductions	also observed	also observed							
COc1ccc(CNC(=O)Oc2cccc3c2OC(C)(C)C3)cc1 [JW148]	reductions	also observed	also observed	cross-reactivity	also observed	cross-reactivity	1000 nM	good selectivity	~200 nM	
CC(C)c1ccccc1OC(=O)NCCc1ccc2ccccc2c1 [JW480]		reductions; also recorded: reduced	reductions; also recorded: reduced	negligible cross-reactivity	reductions; also recorded: reduced	negligible cross-reactivity	> 100000 nM			PC3 tumor growth [9]: significantly impaired; also recorded: significantly reduces; survival in LNCaP cells [10]: did not affect; time of full inhibition of KIAA1363 in mice ([11]; following a single administration, orally active): at least 24 hrs; inhibition of brain KIAA1363 ([11]; mice, 5 mg/kg i.p.): complete inhibition; inhibition of brain KIAA1363 ([11]; mice, 20 mg/kg oral): complete inhibition; time inhibition of KIAA1363 was maintained in vivo ([11]; mice, single administration, 20 mg/kg, oral): up to 24 hr; MAGE lipid levels ([1]; DU145 cells): significant reductions; also recorded: significantly reduces; MAGE lipid levels ([1]; PC3 cells): significant reductions; also recorded: significantly reduces; off-target activity across serine hydrolases by ABPP-MudPIT [12]: no off-target activity; also recorded: only KIAA1363 was inhibited; cross-reactivity with other mouse brain serine hydrolases [13]: negligible cross-reactivity; time in situ inhibition of KIAA1363 was maintained ([14]; 1 μM, in situ): at least 48 hr; IC50 ([14]; PC3 cells, in situ): 6 nM; IC50 ([14]; living PC3 cells, in situ treatment, presence or absence of 10% fetal calf serum): 6 to 12 nM; cross-reactivity with AChE by competitive ABPP-MudPIT [15]: negligible cross-reactivity; IC50 [16]: 12 nM; 2-acetyl MAGE hydrolase activity ([17]; DU145 cells): completely blocked; also recorded: ablates; 2-acetyl MAGE hydrolase activity ([17]; PC3 cells): completely blocked; also recorded: ablates
CC1(C)Cc2cccc(OC(=O)NCc3ccc(F)cc3)c2O1 [WWL38]				cross-reactivity		cross-reactivity		good selectivity	~200 nM	
